# High-throughput results: PubChem BioAssay, The Scripps Research Institute Molecular Screening Center
# M1 antag = antagonists of human M1 muscarinic receptor; P11229; CHO-K1 hM1, Fluo-8 calcium fluorescence, ACh EC80 antagonist; inhibition, % at 3 µM; actives 1.3% (n = 360,000); AID 588852;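 active means percent inhibition above its own plate's cutoff, namely the mean of that plate's compound wells plus 3 SD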;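 further: peak over basal fluorescence ratio during 140 s after agonist addition; 0% = ACh EC80 plus DMSO and 100% = DMSO alone without agonist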
# Target sequence (P11229 whole entry, looked up): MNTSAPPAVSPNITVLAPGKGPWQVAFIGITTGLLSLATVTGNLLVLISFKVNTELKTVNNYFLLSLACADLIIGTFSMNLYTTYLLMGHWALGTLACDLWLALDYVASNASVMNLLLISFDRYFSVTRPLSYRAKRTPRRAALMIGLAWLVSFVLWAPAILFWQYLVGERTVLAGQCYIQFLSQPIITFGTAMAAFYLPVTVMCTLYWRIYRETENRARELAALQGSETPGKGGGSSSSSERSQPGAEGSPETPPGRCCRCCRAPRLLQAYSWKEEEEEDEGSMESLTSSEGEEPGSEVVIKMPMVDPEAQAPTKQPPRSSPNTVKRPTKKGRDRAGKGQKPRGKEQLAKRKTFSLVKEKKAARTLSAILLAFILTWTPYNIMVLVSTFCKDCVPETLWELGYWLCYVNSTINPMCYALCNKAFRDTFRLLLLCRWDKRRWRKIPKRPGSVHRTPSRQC
# M1 PAM = potentiates human M1 receptor response to acetylcholine; CHO-K1 hM1, Fluo-8 calcium fluorescence, ACh EC20; 0% = ACh EC20, 100% = maximal ACh; actives 0.088% (n = 360,000); P11229; AID 588819; activation, % at 3 µM; in the data active means activation above about 19%, passing the limit was not always enough
# TAAR1 ag = agonists of human TAAR1 | activation, % at 3 µM | Q96RJ0 | CHO RD-HGA16 TAAR1, Fluo-8 calcium fluorescence; vehicle wells 0%, saturating PEA agonist 100% | actives 0.99% (n = 360,000);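 active means activation above the mean activation of all test compounds in the run plus 3 SD, cut at about 38% in these data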
#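 System: CHO RD-HGA16 cells carrying human TAAR1 plus Gα16; Incubation: 17-24 h seeding, 75 min 37 °C dye, 30 min RT; Measured by: Fluo-8 fluorescence, 5 s baseline then 140 s kinetic read; Control set: DMSO and PEA EC100; Replication: single well for each compound.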
# CHRM1 agonist = human M1 muscarinic receptor agonism | actives 0.33% (n = 360,000) | CHO-K1 hM1, Fluo-8 calcium fluorescence, agonist mode; 0% DMSO, 100% acetylcholine EC100 | AID 588814 | activation, % at 3 µM;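 active means activation above the run's mean compound activation plus 3 SD, cut at about 16% in these data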;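 further: peak over basal fluorescence ratio within a 140 s kinetic read after compound addition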
# TAAR1 antagonist = human TAAR1 antagonism | CHO RD-HGA16 TAAR1, Fluo-8 calcium fluorescence, antagonist | inhibition, % at 3 µM | actives 1.5% (n = 360,000) | AID 624466;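 active means inhibition above a per-plate cutoff, the mean inhibition of test compounds on that plate plus 3 SD, cut at about 49% in these data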;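 further: 0% = DMSO plus EC80 beta-PEA response and 100% = DMSO alone without agonist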
#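 Test system: RD-HGA16 CHO cells with stable hTAAR1 and Gα16 / Probe or stimulus: EC80 β-phenethylamine stimulus / Times: seeding 17-24 h prior, 75-min 37 °C, 30-min RT dye loading / Detection: Fluo-8 calcium-sensitive fluorescence / Read-out basis: % inhibition scaled between DMSO and EC80 PEA controls / Repeats: singlicate, one well per test compound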
# * hit, by the source's call; . = no result shown. Only some compounds are listed: those with a hit (about 3.4% of all), similar ones and a draw of the others.
SMILES,M1 antag,M1 PAM,TAAR1 ag,CHRM1 agonist,TAAR1 antagonist
COc1ccc(Br)cc1C(=O)NC(=S)Nc1ccc(CN2CCOCC2)cc1,32*,-17,2,-4,32
CC1(C)C(C=C(Cl)Cl)C1C(=O)N1CCN(Cc2ccccc2)CC1 (stereo unspecified),42*,-23,-1,-7,-20
O=C(Nc1nncs1)Oc1ccccc1,-11,5,10,-1,-7
C[C@@H](c1ccccc1)N1Cc2ccccc2Oc2cc(Br)ccc2S1(=O)=O,4,-3,2,-4,-7
O=C1NC[C@H](CCCCN2C[C@H](Cc3ccc(O)cc3)N(CCC3CCCCC3)C(=O)C2=O)N(CCC2CCCCC2)C1=O,.,.,3,.,-19
Cc1ccc(C(OCC(O)CNCc2ccc(F)cc2)c2ccccc2)cc1 (stereo unspecified),8,3,40*,7,32
Cc1cc(C)c(C#N)c(SCC(O)COc2ccc(Br)cc2)n1 (stereo unspecified),61*,-33,0,-10,56*
OC(C#CCN1CCCCCC1)(c1ccccc1)c1cccnc1 (stereo unspecified),99*,-26,0,-5,-16
CCCCNC(=O)C1(C)CCCCN1C(=O)c1oc2ccccc2c1C (stereo unspecified),-5,5,-2,-5,-6
CCc1cc2c(COC(=O)c3cc(S(=O)(=O)N4CCOCC4)ccc3F)cc(=O)oc2cc1O,18,-8,6,-3,48
COc1ccccc1NS(=O)(=O)c1cc2c3c(c1)CCN3C(=O)CC2,0,21,4,10,-24
Oc1ccc2sc(-c3ccccc3O)c(-c3ccc(OCCN4CCCCC4)cc3)c2c1,.,.,39*,.,53*
CNC[C@H](Cc1ccccc1)NC[C@@H](Cc1cccc2ccccc12)NCCc1ccc(C)cc1,6,3,43*,1,50*
c1ccc2c(CCNc3ncnc4nc[nH]c34)c[nH]c2c1,20,-19,10,2,59*
COC(=O)[C@]12CCCCC=C1N(CCC1=CCCCC1)C(=O)[C@H](CC(=O)N1CCCC1)C2,.,.,5,.,24
CCOC(=O)Nc1ccc2c(c1)N(C(=O)CCN(CC)CC)c1ccccc1CC2,22,-23,7,-10,-17
CCCCCCS(=O)[C@H]1CS(=O)(=O)C[C@@H]1S(=O)CCCCCC (stereo partly specified),19*,-13,9,-5,-14
Cc1cccc(-c2ccc(O)cc2CN2CCN(c3ncc(Cc4ccccc4)cn3)CC2)c1,.,.,-1,.,-32
O=S(=O)(c1cc(C(F)(F)F)ccc1Cl)N1CCN(c2ncnc3ccccc23)CC1,39*,-14,4,1,33
Cc1csc2c(N3CCN(C(=O)Nc4ccccc4)CC3)ncnc12,11,-8,11,-1,8
Cc1nn(-c2ccccc2)c(C)c1NC(=O)COC(=O)c1cc(Br)ccc1O,21,-6,18,0,61*
C=CCn1c(SCCN2CCCCC2)nc2c1c(=O)[nH]c(=O)n2C,28*,-20,2,-12,-29
COc1ccc(CCN2C(=O)COc3ccccc3C2C(=O)Nc2ccc3c(c2)OCCO3)cc1OC (stereo unspecified),.,.,1,.,-6
CC(=O)NC(c1ccccc1)c1nc(-c2ccc3ccccc3c2)cs1 (stereo unspecified),-13,9,2,-4,-13
CC(C)(C)OC(=O)C[C@H]1C/C=C\C[C@@H](CC(=O)N(CCO)Cc2ccccc2)C(=O)NC[C@H](c2ccccc2)OC1=O,-1,-4,17,-3,34
CCOc1ccc(NC(=O)COC(=O)c2ccc3c(c2)C(=O)N(CCc2ccccc2)C3=O)cc1,-9,7,38*,7,18
CCOC(=O)c1ccccc1OCc1cc(/C=N/NC(=O)c2cccnc2)ccc1OC,15,-4,17,-1,81*
COCCNC(=O)c1ccc(CN2CCc3ccccc3C2)cc1,-1,-1,2,-13,5
CCCC(=O)NC(=S)Nc1ccccc1N1CCOCC1,-11,6,3,-8,0
